Measured values reported in ChEMBL document CHEMBL1156196, “'Click chemistry' synthesis of a library of 1,2,3-triazole-substituted galactose derivatives and their evaluation against Trypanosoma cruzi and its cell surface trans-sialidase” (Bioorg Med Chem, 2010).
Active and inactive are the calls of the source. No cut-off for these calls is given here.

How the values were obtained:
Trypanosoma cruzi [1] = experiment: Inhibition of Trypanosoma cruzi recombinant trans-sialidase at 1 mM after 10 mins by MUNANA continuous fluorimetric assay
How it was run: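 Recombinant His-tagged 70 kDa TcTS, truncated to drop the C-terminal repeats and keep the catalytic N-terminal domain. Enzyme and inhibitor were preincubated 10 min at 26 °C in phosphate buffer pH 7.4. MuNANA (assay concentration 0.1 mM) was then added, and released methylumbelliferone fluorescence was read after 10 min (ex 360, em 460 nm). Run in duplicate.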

Trypanosoma cruzi [2] = experiment: Inhibition of Trypanosoma cruzi recombinant trans-sialidase at 0.5 mM after 10 mins by MUNANA continuous fluorimetric assay
How it was run: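 Same His-tagged truncated recombinant TcTS (catalytic N-terminal domain) in phosphate buffer pH 7.4. Samples were dissolved in water with 0.6% DMSO and tested at 0.5 mM. Preincubation was 10 min at 26 °C, then 0.1 mM MuNANA was added. Mu fluorescence was read at 10 min (ex 360, em 460 nm), in duplicate.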

[3] = Cytotoxicity against mouse splenocytes after 24 hrs using propidium iodide staining by FACS analysis; assay type: cell-based; conditions: splenocyte
How it was run: (§1)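 Spleen cells from C57BL/6 mice were mechanically dissociated and given red-cell lysis for 4 min in Tris-HCl pH 7.5/NH₄Cl. They were plated at 5 × 10⁵ cells/well with test compounds (maximum 0.25 mM for less soluble ones) for 24 h at 37 °C, 5% CO₂. 0.5% Tween 20 was the death control. Cells were stained with 10 µg/mL propidium iodide.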

[4] = Cytotoxicity against mouse splenocytes at 50 to 100 uM after 24 hrs using propidium iodide staining by FACS analysis; assay type: cell-based; conditions: splenocyte; how it was run: as §1
Trypanosoma cruzi [5] = experiment: Antitrypanosomal activity against Trypanosoma cruzi Y at < 100 uM after 24 hrs; assay type: functional, organism-based
How it was run: (§2)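 Y-strain trypomastigotes from LLC-MK₂ cultures, 6.5 × 10⁶ parasites/ml in RPMI with 10% FBS. Exposure included 750, 500, 250 and 100 µM at 37 °C, 5% CO₂. Poorly water-soluble compounds needed 0.6% DMSO and were capped at 0.75 mM. Benznidazole was the reference drug. Viability was measured by counting motile forms after 24 h.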

Trypanosoma cruzi [6] = experiment: Antitrypanosomal activity against Trypanosoma cruzi Y at > 100 uM after 24 hrs; assay type: functional; how it was run: as §2
[7] = in the assay text read “in the low 100s of uM range” for “at < 100 uM”

Structure (SMILES) | inhibition (Trypanosoma cruzi [1]) | Activity [3] | also measured
CO[C@@H]1O[C@H](Cn2cc(CCCC(=O)O)nn2)[C@H](O)[C@H](O)[C@H]1O | inactive |  | 
OC[C@H]1O[C@@H](n2cc(-c3cccnc3)nn2)[C@H](O)[C@@H](O)[C@H]1O |  | Toxic | inhibition (Trypanosoma cruzi [2]): 15%; Activity [4]: 50%
CC(O)Cc1cn([C@@H]2O[C@H](CO)[C@H](O)[C@H](O)[C@H]2O)nn1 (single isomer, unassigned) | 14% |  | 
OCc1cn([C@@H]2O[C@H](CO)[C@H](O)[C@H](O)[C@H]2O)nn1 | 11% |  | 
CN(Cc1ccccc1)Cc1cn([C@@H]2O[C@H](CO)[C@H](O)[C@H](O)[C@H]2O)nn1 | 22% |  | 
OCCCc1cn([C@@H]2O[C@H](CO)[C@H](O)[C@H](O)[C@H]2O)nn1 | 27% |  | 
CO[C@@H]1O[C@H](Cn2cc(Cc3ccccc3)nn2)[C@H](O)[C@H](O)[C@H]1O | 29% |  | 
CO[C@@H]1O[C@H](Cn2cc(-c3ccccc3Br)nn2)[C@H](O)[C@H](O)[C@H]1O | 29% |  | 
Nc1ccc(-c2cn([C@@H]3O[C@H](CO)[C@H](O)[C@H](O)[C@H]3O)nn2)cc1 | 19% | Non-toxic | Activity (Trypanosoma cruzi [5]; [7]): Active
OC[C@H]1O[C@@H](n2cc(-c3ccc(C(F)(F)F)cc3)nn2)[C@H](O)[C@@H](O)[C@H]1O |  | Toxic | inhibition (Trypanosoma cruzi [2]): 9%
OC[C@H]1O[C@@H](n2cc(-c3ccccn3)nn2)[C@H](O)[C@@H](O)[C@H]1O | 13% | Non-toxic | 
Nc1ccccc1-c1cn([C@@H]2O[C@H](CO)[C@H](O)[C@H](O)[C@H]2O)nn1 | 30% | Non-toxic | 
OC[C@H]1O[C@@H](n2cc(Cc3ccccc3)nn2)[C@H](O)[C@@H](O)[C@H]1O | 37% | Active | Activity (Trypanosoma cruzi [6]): 50%; Activity [4]: 50%
OC[C@H]1O[C@@H](n2cc(-c3ccccc3C(F)(F)F)nn2)[C@H](O)[C@@H](O)[C@H]1O | 14% |  | 
O=C(O)CCCc1cn([C@@H]2O[C@H](CO)[C@H](O)[C@H](O)[C@H]2O)nn1 | 10% |  | 
CO[C@@H]1O[C@H](Cn2cc(CN3C(=O)c4ccccc4C3=O)nn2)[C@H](O)[C@H](O)[C@H]1O |  |  | inhibition (Trypanosoma cruzi [2]): 11%
COC(=O)c1cn([C@@H]2O[C@H](CO)[C@H](O)[C@H](O)[C@H]2O)nn1 | 28% |  | 
CO[C@@H]1O[C@H](Cn2cc(-c3ccccc3C(F)(F)F)nn2)[C@H](O)[C@H](O)[C@H]1O | 11% |  | 
OC[C@H]1O[C@@H](n2cc(-c3ccccc3)nn2)[C@H](O)[C@@H](O)[C@H]1O | 15% |  | 
OC[C@H]1O[C@@H](n2cc(COCC3CO3)nn2)[C@H](O)[C@@H](O)[C@H]1O (mixture of isomers) | 27% | Non-toxic | 
OC[C@H]1O[C@@H](n2cc(-c3ccccc3Br)nn2)[C@H](O)[C@@H](O)[C@H]1O | 33% |  | 
O=C1c2ccccc2C(=O)N1Cc1cn([C@@H]2O[C@H](CO)[C@H](O)[C@H](O)[C@H]2O)nn1 | 25% |  | 
CO[C@@H]1O[C@H](Cn2cc(CCCO)nn2)[C@H](O)[C@H](O)[C@H]1O | 24% | Non-toxic | 

Structure (SMILES) | inhibition (Trypanosoma cruzi [1]) | Activity [3] | also measured
CO[C@@H]1O[C@H](Cn2cc(COCC3CO3)nn2)[C@H](O)[C@H](O)[C@H]1O (mixture of isomers) | 25% |  | 
CO[C@@H]1O[C@H](Cn2cc(-c3cccc(C(F)(F)F)c3)nn2)[C@H](O)[C@H](O)[C@H]1O | 3% |  | 
CO[C@@H]1O[C@H](Cn2cc(-c3ccccn3)nn2)[C@H](O)[C@H](O)[C@H]1O | 14% |  | 
CO[C@@H]1O[C@H](Cn2cc(CCCCO)nn2)[C@H](O)[C@H](O)[C@H]1O | 27% |  | 
CO[C@@H]1O[C@H](Cn2cc(CCc3ccccc3)nn2)[C@H](O)[C@H](O)[C@H]1O | 14% |  | 
Cc1ncc(COP(=O)(O)O)c(C=O)c1O | 65% |  | 
CCC(O)c1cn(C[C@H]2O[C@@H](OC)[C@H](O)[C@@H](O)[C@H]2O)nn1 (mixture of isomers) | 29% | Non-toxic | 
CCC(O)c1cn([C@@H]2O[C@H](CO)[C@H](O)[C@H](O)[C@H]2O)nn1 (single isomer, unassigned) | 13% |  | 
OCCCCc1cn([C@@H]2O[C@H](CO)[C@H](O)[C@H](O)[C@H]2O)nn1 | 26% |  | 
CO[C@@H]1O[C@H](Cn2cc(-c3ccc(N)cc3)nn2)[C@H](O)[C@H](O)[C@H]1O | 34% |  | 
OC[C@H]1O[C@@H](n2cc(-c3ccc(Br)cc3)nn2)[C@H](O)[C@@H](O)[C@H]1O |  | Active | inhibition (Trypanosoma cruzi [2]): inactive; Activity [4]: 50%
CO[C@@H]1O[C@H](Cn2cc(-c3ccc(C(F)(F)F)cc3)nn2)[C@H](O)[C@H](O)[C@H]1O |  | Toxic | Activity (Trypanosoma cruzi [5]; [7]): Active; inhibition (Trypanosoma cruzi [2]): 10%; Activity [4]: 50%
CO[C@@H]1O[C@H](Cn2cc(CO)nn2)[C@H](O)[C@H](O)[C@H]1O | 28% |  | 
CO[C@@H]1O[C@H](Cn2cc(-c3ccccc3)nn2)[C@H](O)[C@H](O)[C@H]1O | 14% |  | 
CO[C@@H]1O[C@H](Cn2cc(-c3ccc(Br)cc3)nn2)[C@H](O)[C@H](O)[C@H]1O |  | Toxic | inhibition (Trypanosoma cruzi [2]): 3%
OC[C@H]1O[C@@H](n2cc(CCc3ccccc3)nn2)[C@H](O)[C@@H](O)[C@H]1O | 16% | Toxic | 
CO[C@@H]1O[C@H](Cn2cc(CN(C)Cc3ccccc3)nn2)[C@H](O)[C@H](O)[C@H]1O | 17% | Non-toxic | Activity (Trypanosoma cruzi [5]): Active
OC[C@H]1O[C@@H](n2cc(-c3cccc(C(F)(F)F)c3)nn2)[C@H](O)[C@@H](O)[C@H]1O | 31% |  | 
CO[C@@H]1O[C@H](Cn2cc(-c3cccnc3)nn2)[C@H](O)[C@H](O)[C@H]1O | 20% |  | 
CO[C@@H]1O[C@H](Cn2cc(CC(C)O)nn2)[C@H](O)[C@H](O)[C@H]1O (mixture of isomers) | 10% |  | 
COC(=O)c1cn(C[C@H]2O[C@@H](OC)[C@H](O)[C@@H](O)[C@H]2O)nn1 | 30% |  | 
CC(=O)N[C@H]1[C@H]([C@H](O)[C@H](O)CO)OC(C(=O)O)=C[C@@H]1O | 33% |  | 
CO[C@@H]1O[C@H](Cn2cc(-c3ccccc3N)nn2)[C@H](O)[C@H](O)[C@H]1O | 24% |  | 
